From article PMC10439066 (Drugs in R&D, 2023)
Positions count from the first letter of the chain named.

Key:
[1] = tested on: serum androsterone; experiment: AKRENDO1 pharmacodynamics; format: in vivo, human; conditions: completers
[2] = biological target: T1, human AKR1D1 (Homo sapiens, UniProt P51857); experiment: AKR1D1 inhibition, cortisone as model substrate; format: biochemical
T1 sequence (P51857 1-326): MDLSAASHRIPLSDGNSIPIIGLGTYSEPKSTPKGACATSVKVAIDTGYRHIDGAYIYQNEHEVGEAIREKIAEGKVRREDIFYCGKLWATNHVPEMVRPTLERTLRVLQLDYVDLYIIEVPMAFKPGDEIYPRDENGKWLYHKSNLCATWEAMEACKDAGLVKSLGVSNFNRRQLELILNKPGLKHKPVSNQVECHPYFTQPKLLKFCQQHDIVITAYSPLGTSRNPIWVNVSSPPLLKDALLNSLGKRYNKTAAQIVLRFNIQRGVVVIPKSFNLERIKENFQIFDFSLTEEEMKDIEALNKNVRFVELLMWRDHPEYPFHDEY

[3] = tested on: androgen receptor; conditions: cited from earlier work
[4] = tested on: 134 human targets including G protein-coupled and nuclear receptors, ion channels, transporters, and enzymes; experiment: Specificity panel
[5] = biological target: T2, recombinant human AKR1C2 (Homo sapiens, UniProt P52895); experiment: Related enzyme screen; format: biochemical; conditions: preclinical screen
T2 sequence (P52895 1-323): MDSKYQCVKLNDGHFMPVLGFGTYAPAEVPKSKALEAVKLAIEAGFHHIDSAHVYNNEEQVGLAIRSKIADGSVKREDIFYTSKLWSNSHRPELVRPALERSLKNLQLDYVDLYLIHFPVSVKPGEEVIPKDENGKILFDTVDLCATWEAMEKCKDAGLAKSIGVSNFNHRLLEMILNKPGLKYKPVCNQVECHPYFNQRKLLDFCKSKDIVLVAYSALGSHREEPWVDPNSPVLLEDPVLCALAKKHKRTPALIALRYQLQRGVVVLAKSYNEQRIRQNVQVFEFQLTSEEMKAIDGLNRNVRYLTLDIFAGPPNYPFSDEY

[6] = biological target: T3, recombinant human AKR1C1 (Homo sapiens, UniProt Q04828); experiment: Related enzyme screen; format: biochemical; conditions: preclinical screen
T3 sequence (Q04828 1-323): T2 sequence (P52895 1-323) with V38T, H47R, V54L, S87C, M151V, H170R, L172Q

[7] = tested on: adult premenopausal women with endometriosis-related pain symptoms; experiment: AKRENDO1 phase IIa trial, liver laboratory parameters; format: in vivo, human
Method in brief: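 Over 12 weeks of oral dosing or placebo, ALT, AST, total bilirubin and INR were measured at all visits except visit 2. Baseline was the last value before treatment start (visit 3, otherwise screening). Suspected liver injury was worked up per FDA 2009 DILI guidance. Severity was graded by DILI Expert Working Group criteria and causality by RUCAM. Post-baseline ALT was classed by ULN multiples.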

[8] = biological target: BSEP (vesicle assay) (Homo sapiens, UniProt O95342); experiment: Transporter inhibition, vesicle assay; format: in vitro ADME; conditions: read-out: Inhibition characteristics in vitro IC50
[9] = AKRENDO1 population pharmacokinetic analysis; format: in vivo, human; conditions: 3 mg OD relative to all doses >3 mg; 95% confidence interval, 11–59; popPK model
[10] = tested on: estrogen receptor; conditions: cited from earlier work
[11] = tested on: healthy pre- and postmenopausal women; conditions: cited from earlier work
[12] = 3 mg OD n = 11, largest value per participant
[13] = 3 mg OD n = 11, treatment-emergent
[14] = 10 mg OD n = 31, largest value per participant
[15] = 10 mg OD n = 31, treatment-emergent
[16] = 30 mg BID n = 11, largest value per participant
[17] = 30 mg BID n = 11, treatment-emergent
[18] = 30 mg OD n = 10, largest value per participant
[19] = 30 mg OD n = 10, treatment-emergent
[20] = 60 mg BID n = 27, largest value per participant
[21] = 60 mg BID n = 27, treatment-emergent

BSEP (vesicle assay), sequence (O95342 whole entry): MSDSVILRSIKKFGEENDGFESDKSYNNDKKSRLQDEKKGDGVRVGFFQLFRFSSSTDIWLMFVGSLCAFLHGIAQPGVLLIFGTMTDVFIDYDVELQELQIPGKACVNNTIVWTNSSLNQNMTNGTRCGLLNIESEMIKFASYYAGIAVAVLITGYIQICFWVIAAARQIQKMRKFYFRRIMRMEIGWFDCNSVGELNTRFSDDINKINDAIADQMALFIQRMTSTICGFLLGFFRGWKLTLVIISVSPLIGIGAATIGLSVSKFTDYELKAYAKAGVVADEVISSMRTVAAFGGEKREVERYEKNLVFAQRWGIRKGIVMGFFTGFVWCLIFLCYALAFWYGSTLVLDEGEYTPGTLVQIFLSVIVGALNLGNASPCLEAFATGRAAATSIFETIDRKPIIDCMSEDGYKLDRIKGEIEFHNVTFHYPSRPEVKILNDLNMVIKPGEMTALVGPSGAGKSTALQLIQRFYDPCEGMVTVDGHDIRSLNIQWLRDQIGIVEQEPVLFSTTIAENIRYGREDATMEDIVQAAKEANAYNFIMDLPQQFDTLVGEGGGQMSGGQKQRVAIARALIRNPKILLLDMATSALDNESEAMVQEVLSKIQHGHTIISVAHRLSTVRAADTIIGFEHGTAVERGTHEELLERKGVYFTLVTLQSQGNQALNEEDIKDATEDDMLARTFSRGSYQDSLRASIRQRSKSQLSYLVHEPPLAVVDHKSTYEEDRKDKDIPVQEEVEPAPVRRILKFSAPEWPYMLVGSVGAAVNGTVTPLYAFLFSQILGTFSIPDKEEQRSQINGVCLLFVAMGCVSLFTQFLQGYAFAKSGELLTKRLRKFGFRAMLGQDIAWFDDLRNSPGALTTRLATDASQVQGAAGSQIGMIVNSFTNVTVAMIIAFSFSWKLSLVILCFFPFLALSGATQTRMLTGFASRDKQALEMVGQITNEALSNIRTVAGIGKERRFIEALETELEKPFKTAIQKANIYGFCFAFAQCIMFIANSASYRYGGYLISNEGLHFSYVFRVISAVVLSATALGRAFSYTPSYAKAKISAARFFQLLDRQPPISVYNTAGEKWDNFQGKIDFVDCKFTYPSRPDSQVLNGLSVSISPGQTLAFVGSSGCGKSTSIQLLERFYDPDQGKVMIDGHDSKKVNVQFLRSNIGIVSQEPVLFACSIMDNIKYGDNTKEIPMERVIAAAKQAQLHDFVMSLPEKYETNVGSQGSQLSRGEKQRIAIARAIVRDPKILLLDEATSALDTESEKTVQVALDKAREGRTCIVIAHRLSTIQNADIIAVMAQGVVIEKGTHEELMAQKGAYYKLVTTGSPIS

CN(CCC(=O)O)C(=O)c1ccc2c(c1)CC[C@@H]1[C@@H]2CC[C@]2(C)C(c3cncc(F)c3)=CC[C@@H]12 [BAY1128688]
cyclicity of sex hormones [1]: No changes | serum concentrations of androsterone ([1]; from visit 4 onwards, 12 weeks): increased dose-dependently | inhibition of human AKR1D1 activity ([2]; 100 µM, cortisone as model substrate, Bayer AG, data on file): 11% | activity against related enzyme ([2]; preclinical screen): no relevant activity | agonism or antagonism [3]: no relevant agonism or antagonism | interactions in specificity panel [4]: no relevant interactions | activity against related enzyme [5]: no relevant activity | activity against related enzyme [6]: no relevant activity | ALT > 2 × ULN and ≤3 × ULN [7, 12]: 0 n (%) | ALT > 3 × ULN and ≤5 × ULN [7, 12]: 0 n (%) | ALT > 5 × ULN and ≤8 × ULN [7, 12]: 0 n (%) | ALT > 8 × ULN [7, 12]: 0 n (%) | AST > 3 × ULN and ≤5 × ULN [7, 12]: 0 n (%) | AST > 8 × ULN [7, 12]: 0 n (%) | ALT, total number of participants with > 2 × ULN [7, 13]: 0 n (%) | AST, total number of participants with > 2 × ULN [7, 13]: 0 n (%) | Bilirubin in serum > 2 × ULN [7, 13]: 0 n (%) | ALT > 2 × ULN and ≤3 × ULN [7, 14]: 1 (3.2) n (%) | ALT > 3 × ULN and ≤5 × ULN [7, 14]: 0 n (%) | ALT > 5 × ULN and ≤8 × ULN [7, 14]: 0 n (%) | ALT > 8 × ULN [7, 14]: 0 n (%) | AST > 3 × ULN and ≤5 × ULN [7, 14]: 0 n (%) | AST > 8 × ULN [7, 14]: 0 n (%) | ALT, total number of participants with > 2 × ULN [7, 15]: 1 (3.2) n (%) | AST, total number of participants with > 2 × ULN [7, 15]: 0 n (%) | Bilirubin in serum > 2 × ULN [7, 15]: 0 n (%) | ALT > 2 × ULN and ≤3 × ULN [7, 16]: 0 n (%) | ALT > 3 × ULN and ≤5 × ULN [7, 16]: 0 n (%) | ALT > 5 × ULN and ≤8 × ULN [7, 16]: 0 n (%) | ALT > 8 × ULN [7, 16]: 0 n (%) | AST > 3 × ULN and ≤5 × ULN [7, 16]: 0 n (%) | AST > 8 × ULN [7, 16]: 0 n (%) | ALT, total number of participants with > 2 × ULN [7, 17]: 0 n (%) | AST, total number of participants with > 2 × ULN [7, 17]: 0 n (%) | Bilirubin in serum > 2 × ULN [7, 17]: 0 n (%) | ALT > 2 × ULN and ≤3 × ULN [7, 18]: 0 n (%) | ALT > 3 × ULN and ≤5 × ULN [7, 18]: 2 (20.0) n (%) | ALT > 5 × ULN and ≤8 × ULN [7, 18]: 0 n (%) | ALT > 8 × ULN [7, 18]: 1 (10.0) n (%) | AST > 3 × ULN and ≤5 × ULN [7, 18]: 0 n (%) | AST > 8 × ULN [7, 18]: 1 (10.0) n (%) | ALT, total number of participants with > 2 × ULN [7, 19]: 3 (30.0) n (%) | AST, total number of participants with > 2 × ULN [7, 19]: 1 (10.0) n (%) | Bilirubin in serum > 2 × ULN [7, 19]: 1 (10.0) n (%) | ALT > 2 × ULN and ≤3 × ULN [7, 20]: 1 (3.7) n (%) | ALT > 3 × ULN and ≤5 × ULN [7, 20]: 3 (11.1) n (%) | ALT > 5 × ULN and ≤8 × ULN [7, 20]: 1 (3.7) n (%) | ALT > 8 × ULN [7, 20]: 1 (3.7) n (%) | AST > 3 × ULN and ≤5 × ULN [7, 20]: 2 (7.4) n (%) | AST > 8 × ULN [7, 20]: 1 (3.7) n (%) | ALT, total number of participants with > 2 × ULN [7, 21]: 6 (22.2) n (%) | AST, total number of participants with > 2 × ULN [7, 21]: 3 (11.1) n (%) | Bilirubin in serum > 2 × ULN [7, 21]: 2 (7.4) n (%) | Dose-dependency of increase in liver transaminases up to liver injury ([7]; AKRENDO1): Risk increased with dose, but extent of ALT increase/liver injury not directly correlated with exposure | Dose-dependency of isolated increase in serum bilirubin ([7]; AKRENDO1): Directly correlated with exposure | Timing of increase in liver transaminases up to liver injury ([7]; AKRENDO1): >8 weeks of exposure to BAY1128688 | time to restoration of normal ALT levels ([7]; after end of treatment): up to 3 months | participants with ALT increase > 5 × ULN ([7]; all dose groups): Three | participants with increased ALT > 3 × ULN ([7]; all dose groups, 90 exposed): eight | hepatotoxicity (elevations in serum ALT) ([7]; at around 12 weeks of treatment): Dose-/exposure-dependent hepatotoxicity was observed | IC50 [8]: 3.6 µM | increase in relative bioavailability [9]: 35% | agonism or antagonism [10]: no relevant agonism or antagonism | increases in ALT or AST ([11]; 90 mg OD and 60 mg BID, 2 weeks): no increases | influence on bile acid metabolism ([11]; exploratory evaluation of bile acids): did not indicate any influence | ovarian cycles ([11]; healthy premenopausal women, up to 60 mg BID for 28 days): normal ovarian cycles were maintained | serum androsterone ([11]; multiple doses): dose-dependent increase
